For orientation: IC50 means the point on the concentration scale where inhibition reaches its midpoint.

The record followed here is ChEMBL document CHEMBL4219197, “Synthesis, biological evaluation and SAR of naftopidil-based arylpiperazine derivatives” (Bioorg Med Chem Lett, 2018).

For test [1], the system named is DU-145. Description: Cytotoxicity against human DU145 cells assessed as growth inhibition after 24 hrs by CCK8 assay. In kind it is functional, cell-based. Particulars: DU-145, 24 h. In short, it runs like this: (§1)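 Cells (PC-3, LNCaP, DU145, normal prostate […] WPMY-1) exposed 24 h to escalating concentrations; viability by CCK-8 read-out as percent of control; IC50 derived.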

The subject of the next test is LNCaP. The test is described as follows: Cytotoxicity against human LNCAP cells assessed as growth inhibition after 24 hrs by CCK8 assay. In kind it is functional, cell-based. Put shortly: as §1
A general note: Tetrazolium assays rely on reduction of a dye to a coloured formazan, in cell work by metabolically active cells.

A further test relates to PC-3. Description: Cytotoxicity against human PC3 cells assessed as growth inhibition after 24 hrs by CCK8 assay. In kind it is functional, cell-based. Particulars: PC-3, 24 h. In short, it runs like this:
as §1

Test [2] is described as follows: Cytotoxicity against human WPMY-1 cells assessed as growth inhibition after 24 hrs by CCK8 assay. Particulars: WPMY-1, 24 h. In kind it is cell-based. Put shortly: as §1
In test [3] the test system is DU-145. The test is described as follows: Potency index, ratio of naftopidil IC50 to compound IC50 for human DU145 cells. In kind it is functional.
Test [4] deals with T1, Alpha-1B adrenergic receptor (Homo sapiens, UniProt P35368).
T1 sequence (P35368 whole entry): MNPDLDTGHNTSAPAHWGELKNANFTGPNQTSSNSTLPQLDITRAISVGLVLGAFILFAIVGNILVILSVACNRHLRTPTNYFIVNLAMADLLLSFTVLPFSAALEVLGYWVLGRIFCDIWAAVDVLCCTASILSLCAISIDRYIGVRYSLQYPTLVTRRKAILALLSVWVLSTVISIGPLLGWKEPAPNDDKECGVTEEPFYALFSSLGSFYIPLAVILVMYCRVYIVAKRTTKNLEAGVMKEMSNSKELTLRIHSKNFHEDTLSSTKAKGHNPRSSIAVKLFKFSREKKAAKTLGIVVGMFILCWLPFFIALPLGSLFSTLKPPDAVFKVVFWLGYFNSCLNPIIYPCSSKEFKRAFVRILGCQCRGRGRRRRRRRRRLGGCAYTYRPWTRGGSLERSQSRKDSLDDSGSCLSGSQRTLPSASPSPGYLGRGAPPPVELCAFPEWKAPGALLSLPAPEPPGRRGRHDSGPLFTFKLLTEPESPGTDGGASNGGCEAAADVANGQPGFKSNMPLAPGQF
Description: Antagonist activity at alpha 1B adrenergic receptor (unknown origin) by luciferase reporter gene assay. In kind it is functional. Put shortly:
(§2)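 Dual-luciferase reporter assay measuring antagonism at α1A, α1B and α1D adrenoceptor subtypes. IC50 values are means of three experiments.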

Test [5] concerns the target T2, Alpha-1A adrenergic receptor (Homo sapiens, UniProt P35348).
T2 sequence (P35348 whole entry): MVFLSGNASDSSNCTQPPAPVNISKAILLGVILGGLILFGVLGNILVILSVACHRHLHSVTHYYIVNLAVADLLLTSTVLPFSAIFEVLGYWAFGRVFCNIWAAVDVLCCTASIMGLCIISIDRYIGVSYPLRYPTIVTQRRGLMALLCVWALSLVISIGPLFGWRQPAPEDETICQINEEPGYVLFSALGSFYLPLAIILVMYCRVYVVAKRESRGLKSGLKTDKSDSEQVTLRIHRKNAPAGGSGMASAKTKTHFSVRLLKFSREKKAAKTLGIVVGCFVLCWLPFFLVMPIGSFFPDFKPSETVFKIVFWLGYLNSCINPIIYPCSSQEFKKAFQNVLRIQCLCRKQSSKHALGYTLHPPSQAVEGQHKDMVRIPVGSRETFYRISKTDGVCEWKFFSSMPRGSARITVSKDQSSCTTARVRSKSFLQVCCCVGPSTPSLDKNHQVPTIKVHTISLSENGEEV
The test is described as follows: Antagonist activity at alpha 1A adrenergic receptor (unknown origin) by luciferase reporter gene assay. In kind it is functional. In short, it runs like this: as §2
(In general: A reporter such as luciferase makes a cellular process visible.)

The target of test [6] is T3, Alpha-1D adrenergic receptor (Homo sapiens, UniProt P25100).
T3 sequence (P25100 whole entry): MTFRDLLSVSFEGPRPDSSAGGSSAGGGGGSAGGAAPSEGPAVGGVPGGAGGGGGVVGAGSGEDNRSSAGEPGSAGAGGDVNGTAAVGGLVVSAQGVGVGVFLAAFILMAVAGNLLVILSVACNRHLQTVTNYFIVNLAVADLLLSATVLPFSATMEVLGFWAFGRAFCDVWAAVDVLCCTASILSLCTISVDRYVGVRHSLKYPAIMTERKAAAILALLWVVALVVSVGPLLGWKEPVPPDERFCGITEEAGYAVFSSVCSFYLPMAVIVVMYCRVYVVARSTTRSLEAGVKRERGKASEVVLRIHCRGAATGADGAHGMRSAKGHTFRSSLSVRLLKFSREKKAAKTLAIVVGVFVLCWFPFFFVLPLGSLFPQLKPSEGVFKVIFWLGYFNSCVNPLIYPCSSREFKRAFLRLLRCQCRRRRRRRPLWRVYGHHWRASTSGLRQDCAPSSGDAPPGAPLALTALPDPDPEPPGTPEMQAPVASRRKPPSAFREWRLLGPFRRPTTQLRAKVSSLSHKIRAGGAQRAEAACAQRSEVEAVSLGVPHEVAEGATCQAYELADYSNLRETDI
The test is described as follows: Antagonist activity at alpha 1D adrenergic receptor (unknown origin) by luciferase reporter gene assay. In kind it is functional. In short, it runs like this: as §2

Consider `FC(F)(F)c1ccccc1N1CCN(CCc2ccc(COc3ccc4c(c3)CCCC4)cc2)CC1`, for which the IC50 in the test on DU-145 [1] is over 50 µM; in the test with LNCaP it was 6.09 µM; in the test with PC-3 it was over 50 µM; in test [2], over 50 µM.

For `Cc1cccc(N2CCN(CCc3ccc(COc4ccc5c(c4)CCCC5)cc3)CC2)c1.Cl.Cl`, the IC50 in the test with DU-145 [1] was 0.83 µM; in the test on LNCaP, over 50 µM; in the test with PC-3, 56.8 µM; in test [4] it was 0.583 µM; in test [5] it was 0.502 µM; in test [6], 0.826 µM. For the same molecule, the IC50 in test [2] was over 50 µM. In the test on DU-145 [3], the “Ratio IC50” value turned out to be 41.

In the case of `CCOc1ccccc1N1CCN(CCc2ccc(COc3ccc4c(c3)CCCC4)cc2)CC1`, the IC50 in the test on DU-145 [1] was over 50 µM; in the test on LNCaP it was 28 µM; in the test on PC-3, over 50 µM; in test [2], over 50 µM.

As to `OC1(c2ccccc2)CCN(CCc2ccc(COc3ccc4c(c3)CCCC4)cc2)CC1`, the IC50 is 3.38 µM in the test with DU-145 [1], 3.03 µM with LNCaP, over 50 µM in the test with PC-3 and 31.7 µM in test [2].

In the case of `COc1ccc(Cl)cc1N1CCN(CCc2ccc(COc3ccc4c(c3)CCCC4)cc2)CC1`, the IC50 was 25.1 µM in the test with DU-145 [1], over 50 µM with LNCaP, over 50 µM in the test on PC-3 and 47 µM in test [2].

As to `Brc1ccc(N2CCN(CCc3ccc(COc4ccc5c(c4)CCCC5)cc3)CC2)cc1`, the IC50 with DU-145 [1] was 21.1 µM; with LNCaP, over 50 µM; in the test with PC-3 it was over 50 µM; in test [2] it was over 50 µM.

For `c1ccc(N2CCN(CCc3ccc(COc4ccc5c(c4)CCCC5)cc3)CC2)cc1`, the IC50 with DU-145 [1] is over 50 µM; in the test on LNCaP, 6.53 µM; in the test on PC-3 it was over 50 µM; in test [2] it was over 50 µM.

As for `COc1ccccc1N1CCN(CCc2ccc(COc3ccc4c(c3)CCCC4)cc2)CC1`, the IC50 in the test on DU-145 [1] is 2.24 µM; with LNCaP it was 3.62 µM; with PC-3, over 50 µM; in test [2], 28.1 µM.

Regarding `Cc1ccccc1N1CCN(CCc2ccc(COc3ccc4c(c3)CCCC4)cc2)CC1`, the IC50 is over 50 µM in the test on DU-145 [1], 32.9 µM with LNCaP, 25.5 µM in the test with PC-3 and over 50 µM in test [2].

As to `Fc1ccccc1N1CCN(CCc2ccc(COc3ccc4c(c3)CCCC4)cc2)CC1`, the IC50 was over 50 µM in the test on DU-145 [1], 7.57 µM in the test with LNCaP, 27.3 µM in the test on PC-3 and over 50 µM in test [2].

In the case of `c1ccc(N2CCN(CCc3ccc(COc4ccc5c(c4)CCCC5)cc3)CC2)nc1`, the IC50 in the test on DU-145 [1] stood at 11.2 µM; in the test on LNCaP it was 2.92 µM; in the test on PC-3, 29.2 µM; in test [2], 49.2 µM.

Consider `Clc1cccc(N2CCN(CCc3ccc(COc4ccc5c(c4)CCCC5)cc3)CC2)c1Cl`, for which the IC50 is 23.1 µM in the test on DU-145 [1], 3.06 µM in the test on LNCaP, over 50 µM in the test on PC-3 and over 50 µM in test [2].

As to `Cc1ccc(Cl)cc1N1CCN(CCc2ccc(COc3ccc4c(c3)CCCC4)cc2)CC1`, the IC50 in the test with DU-145 [1] was over 50 µM; in the test with LNCaP, 7.81 µM; with PC-3, over 50 µM; in test [2], over 50 µM.

Turning to `Cl.Cl.Clc1cccc(N2CCN(CCc3ccc(COc4ccc5c(c4)CCCC5)cc3)CC2)c1`, the IC50 in the test on DU-145 [1] amounted to 0.86 µM; with LNCaP it was 17.3 µM; in the test with PC-3, 46.7 µM; in test [4], 0.998 µM; in test [5], 1.21 µM; in test [6], 0.287 µM. In test [2], the IC50 was over 50 µM. The “Ratio IC50” value with DU-145 [3] is 40.

Take `Fc1ccc(N2CCN(CCc3ccc(COc4ccc5c(c4)CCCC5)cc3)CC2)c(F)c1`: the IC50 was over 50 µM in the test on DU-145 [1], 4.4 µM with LNCaP, over 50 µM in the test on PC-3 and over 50 µM in test [2].

Consider `Cl.c1ccc(C2CCN(CCc3ccc(COc4ccc5c(c4)CCCC5)cc3)CC2)cc1`, for which the IC50 was determined as 0.95 µM in the test on DU-145 [1]; 3.94 µM in the test with LNCaP; 10.5 µM in the test on PC-3; 0.673 µM in test [4]; 0.568 µM in test [5]; 0.453 µM in test [6]. Further, the IC50 in test [2] is over 50 µM. Besides, the “Ratio IC50” value in the test with DU-145 [3] worked out at 36.

On to `Cc1ccc(N2CCN(CCc3ccc(COc4ccc5c(c4)CCCC5)cc3)CC2)cc1`, for which the IC50 in the test on DU-145 [1] is 25.1 µM; in the test on LNCaP it was over 50 µM; in the test with PC-3, over 50 µM; in test [2] it was over 50 µM.

Regarding `N#Cc1ccccc1N1CCN(CCc2ccc(COc3ccc4c(c3)CCCC4)cc2)CC1`, the IC50 with DU-145 [1] is 29.7 µM; in the test on LNCaP, 1.99 µM; in the test with PC-3 it was 32 µM; in test [2], over 50 µM.

Regarding `Clc1ccc(N2CCN(CCc3ccc(COc4ccc5c(c4)CCCC5)cc3)CC2)cc1`, the IC50 (with DU-145 [1]; in the test on LNCaP; in the test with PC-3; in test [2]) was over 50 µM in each case.

As for `FC(F)(F)c1ccc(N2CCN(CCc3ccc(COc4ccc5c(c4)CCCC5)cc3)CC2)cc1`, the IC50 (in the test with DU-145 [1]; in the test with LNCaP; in the test on PC-3; in test [2]) was over 50 µM in each case.

For the molecule `COc1cccc(N2CCN(CCc3ccc(COc4ccc5c(c4)CCCC5)cc3)CC2)c1`, the IC50 with DU-145 [1] was 28.1 µM; with LNCaP it was 8.02 µM; with PC-3 it was 2.84 µM; in test [2] it was 29.1 µM.

Turning to `Clc1ccccc1N1CCN(CCc2ccc(COc3ccc4c(c3)CCCC4)cc2)CC1`, the IC50 was over 50 µM in the test with DU-145 [1], 4.68 µM in the test on LNCaP, 31.3 µM in the test with PC-3 and over 50 µM in test [2].

For the molecule `CC(C)(C)NC(=O)[C@H]1CC[C@H]2[C@@H]3CC[C@H]4NC(=O)C=C[C@]4(C)[C@H]3CC[C@]12C` [FINASTERIDE], the IC50 with DU-145 [1] was determined as 13.5 µM; with LNCaP it was 14.5 µM; in the test with PC-3 it was 17.8 µM.

With `COc1ccccc1N1CCN(CC(O)COc2cccc3ccccc23)CC1` (stereo not given) [NAFTOPIDIL], the values for the IC50 (in the test with PC-3; in test [2]) were 42.1 µM and over 50 µM, respectively.
